Measured values from ChEMBL document CHEMBL5715960, “Epigenetic Co-Deregulation of EZH2/TET1 is a Senescence-Countering, Actionable Vulnerability in Triple-Negative Breast Cancer” (Theranostics, 2019).
Calls of active or inactive are those of the source. The calls are words filed in the database; no cut-off is given here.

Tests used:
MDA-MB-231 [1] = assay: Cytotoxicity against human MDA-MB-231 cells upto 0.5 ug/ml; assay type: functional, cell-based; details: dose <= 0.5 µg/ml
MDA-MB-436 [2] = assay: Cytotoxicity against human MDA-MB-436 cells upto 0.5 ug/ml; assay type: functional, cell-based; details: dose <= 0.5 µg/ml
MDA-MB-231 [3] = assay: Antiproliferative activity against human MDA-MB-231 cells assessed as increase in global H3K9me3 expression level by immunoblot analysis; assay type: functional, cell-based
Summary of the method: (§1)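 Cells exposed to GSK343 at 2 µM (standard level unless stated otherwise), lysed and immunoblotted; α-tubulin and total H3 as loading controls.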

MDA-MB-436 [4] = assay: Antiproliferative activity against human MDA-MB-436 cells assessed as increase in global H3K9me3 expression level by immunoblot analysis; assay type: functional, cell-based; summary of the method: as §1
BT-474 = assay: Antiproliferative activity against human BT-474 cells assessed as increase in global H3K9me3 expression level by immunoblot analysis; assay type: toxicity, cell-based; summary of the method: as §1
MCF7 = assay: Antiproliferative activity against human MCF7 cells assessed as increase in global H3K9me3 expression level by immunoblot analysis; assay type: toxicity, cell-based; summary of the method: as §1

Compound	Activity (MDA-MB-231 [1])	Activity (MDA-MB-436 [2])	Activity (MDA-MB-231 [3])	Activity (MDA-MB-436 [4])	Activity (BT-474)	Activity (MCF7)
COc1cccc2c1C(=O)c1c(O)c3c(c(O)c1C2=O)C[C@@](O)(C(=O)CO)C[C@@H]3O[C@H]1C[C@H](N)[C@H](O)[C@H](C)O1	inactive	inactive	–	–	–	–
Nc1nccc2c1ncn2[C@@H]1C=C(CO)[C@@H](O)[C@H]1O	–	–	Active	inactive	Non-Toxic	Non-Toxic
